Measured values of several laboratories.
Compare with care: the assays were run in different laboratories.
Target: SRSF protein kinase 3 (SRPK3, Homo sapiens, UniProt Q9UPE1)

With CCCOc1ccc(OC)c(F)c1C(=O)c1ccc(C(=O)N[C@@H]2CNC[C@H]2NC(=O)c2ccc3[nH]ncc3c2)cc1 the remaining activity was 77% (enzyme activity; inhibitor; 10 µM).
Cc1cc(NC(=O)c2cccc(S(F)(F)(F)(F)F)c2)cc(-n2ccn3nc(-c4cccnc4)cc23)c1 has a remaining binding of 100% (cell-free assay; competition with immobilised ligand; 1 µM).
For Cn1c2c(Cl)c(Cl)ccc2c2cc[nH]c(=O)c21, the ΔTm was 0.2 °C (thermal stability; DSF; 10 µM).
With CN1CC(Oc2cnc(C#N)cc2-c2ccn3nc(NC(=O)C4CC4)cc3c2)C1 the inhibition was -3% (enzyme activity; inhibitor; 1 µM).
CCN(CC)CCNC(=O)c1c(C)[nH]c(/C=C2\C(=O)Nc3ccc(F)cc32)c1C has an inhibition of 15% (enzyme activity; inhibitor; 10 µM).
O=c1nc(-c2ccccn2)sc2ccccc12 has a remaining binding of 100% (binding; competition with immobilised ligand; 1 µM).
For Cc1ccc(NC(=O)c2ccc(C)c(C(F)(F)F)c2)cc1C#Cc1nn(C2CCC(O)CC2)c2ncnc(N)c12 (centres unmarked), the remaining signal was 56% (cell-free assay; 10 µM).
With COc1cc(-c2cn(C3CCc4c(F)cccc4N(CC(F)(F)F)C3=O)nn2)ccc1-n1cnc(C)c1 (centres unmarked) the remaining binding was 100% (cell-free assay; competition with immobilised ligand; 1 µM).
COc1cc2ncnc(Nc3ccc(Oc4ccccc4)c(C)c3C)c2cc1OC has an inhibition of 5% (enzyme activity; inhibitor; 1 µM).
For Cn1c2c(c3ccc(Cl)c(Cl)c31)C(C#N)C1(CCNCC1)NC2=O (racemic), the ΔTm was 1.9 °C (thermal stability; DSF; 10 µM).
Cc1ccc(C(=O)Nc2ccc(CN3CCN(C)CC3)c(C(F)(F)F)c2)cc1C#Cc1cnc2cccnn12 gave a remaining activity of 96% (enzyme activity; inhibitor; 23.5 nM).
For Cc1ccc(Nc2nccc(N(C)c3ccc4c(C)n(C)nc4c3)n2)cc1S(N)(=O)=O, the inhibition was -13% (enzyme activity; inhibitor; 0.3 µM).
With CC1=C(C#N)[C@@H](c2ccc3[nH]nc(C)c3c2)C(C#N)=C(c2ccc(Cl)cc2)N1 the remaining binding was 100% (cell-free assay; competition with immobilised ligand; 1 µM).
Cc1cc(NC(=O)c2cccc3cc(-c4cccc5[nH]nc(N)c45)ccc23)ccc1F gave an activity vs control of 113% (enzyme activity; inhibitor; 0.1 µM).
CC(C)(C)c1nc(-c2cccc(NS(=O)(=O)c3c(F)cccc3F)c2F)c(-c2ccnc(N)n2)s1 has a remaining activity of 105% (enzyme activity; inhibitor; radiometric; 1 µM).
The inhibition of CNC(=O)c1cc(Oc2ccc(NC(=O)Nc3ccc(Cl)c(C(F)(F)F)c3)cc2)ccn1 is reported as -7% (enzyme activity; inhibitor; 0.3 µM).
O=C(Nc1ccc(Oc2ccc(F)cc2)cc1)N1CCc2ncccc2[C@H]1c1ccc(F)cc1 has a remaining binding of 100% (cell-free assay; competition with immobilised ligand; 1 µM).
CCN(CC)c1ccc(C2=NNC(=O)CC2C)cc1[N+](=O)[O-] (centres unmarked) has a remaining activity of 111% (enzyme activity; inhibitor; 10 µM).
The remaining binding of CCC(=O)N[C@@H]1CC[C@H](C(=O)N(C)c2ccc(-c3nc4ccccc4o3)cc2)C1 is reported as 100% (cell-free assay; competition with immobilised ligand; 1 µM).
The ΔTm of Cn1c2c(Cl)c(Cl)ccc2c2cc(N)[nH]c(=O)c21 is reported as 0.3 °C (thermal stability; DSF; 10 µM).
